This is a sample that favours compounds with a hit; in the whole collection about 2.6% have one here.
PG9 Ab binder – small molecules binding HIV-1 gp120 antibody PG9; AID 624416; TR-FRET gp120-PG9 antibody binding; hit rate 0.43% among 360,000; inhibition, % at 6.7 µM; in the data active = inhibition above about 8.5%
rCAG binder – binds r(CAG) RNA repeats; r(CAG) RNA repeat, TO-PRO-1 dye displacement fluorescence; inhibition, % at 3 µM; hit rate 1.3% among 370,000;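 active = inhibition above the plate cutoff, the mean of all test compounds on that plate plus 3 SD, cut at about 35% in these data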;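 note: 0% = DMSO alone and 100% = 100 µM mitoxantrone as full dye displacement; higher means more dye released from RNA so lower well fluorescence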
NR1D1 modulator – Rev-erb alpha (human) modulation; AID 1259318; hit rate 0.79% among 370,000; activity, % at 10 µM; Rev-erbα–FITC-DNA binding, fluorescence polarization, 90 min;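 active = activity above about 14%, limit read from the data; passing the limit was not always enough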;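 note: 0% = DMSO wells with 35 nM protein and 100% = DMSO wells with 750 nM protein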
NR2E3 ag-1 – activates human photoreceptor nuclear receptor NR2E3; Q9Y5X4; GST-NR2E3/biotin-RetCOR TR-FRET, 1536-well; inhibition of corepressor binding, % at 4.78 µM; hit rate 0.12% among 320,000; AID 2300;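 active = percent inhibition above the cutoff of mean plus 3 SD of all tested compounds, set per screening campaign, cut at about 20% in these data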;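 note: 0% = DMSO wells and 100% = biotin wells as full block of FRET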
Target sequence (Q9Y5X4 whole entry, looked up): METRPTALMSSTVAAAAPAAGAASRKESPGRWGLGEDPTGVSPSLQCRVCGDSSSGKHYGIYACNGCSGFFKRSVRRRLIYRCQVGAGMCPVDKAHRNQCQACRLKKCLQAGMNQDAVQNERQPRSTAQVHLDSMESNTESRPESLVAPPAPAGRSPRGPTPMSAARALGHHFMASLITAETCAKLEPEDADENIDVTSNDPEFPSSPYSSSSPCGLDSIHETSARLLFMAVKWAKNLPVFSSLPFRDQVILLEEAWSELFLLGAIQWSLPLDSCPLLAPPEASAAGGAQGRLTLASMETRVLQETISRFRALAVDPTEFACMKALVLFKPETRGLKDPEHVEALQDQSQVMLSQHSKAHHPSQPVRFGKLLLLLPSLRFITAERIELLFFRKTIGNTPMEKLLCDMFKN
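Format: 1536-well format; test system: GST-NR2E3 and biotin-RetCOR proteins; read-out basis: percent inhibition of TR-FRET ratio; timing: 5 h incubation at 4 °C; detection: time-resolved FRET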
NR2E3 ag-2 – human photoreceptor-specific nuclear receptor agonism; Q9Y5X4; CHO-S Gal4-NCOR/VP16-NR2E3 two-hybrid, luciferase; inhibition of corepressor binding, % at 3.98 µM; hit rate 0.35% among 360,000;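 active = inhibition above the mean of all tested compounds plus 3 SD, cut at about 70% in these data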;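 note: 0% = DMSO with NR2E3 transfected cells and 100% = cells lacking NR2E3 construct; higher means lower luciferase signal from less NR2E3 corepressor binding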
rCAG bind conf – r(CAG) RNA repeat binding, confirmation; AID 652065; inhibition, % at 3 µM; hit rate 70% among 4,300; TO-PRO-1 dye displacement fluorescence; shares compounds with rCAG binder;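 active = inhibition above a per-plate cutoff, the mean inhibition of sample wells plus 3 SD, cut at about 35% in these data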;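 note: loss of TO-PRO-1 fluorescence as compound displaces dye from 1x1 AA loop RNA; 0% = DMSO only wells and 100% = 100 µM mitoxantrone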
dCAG dye counter – DNA CAG dye complex inhibition counter-screen; shares compounds with rCAG binder; d(CAG) DNA oligo TO-PRO-1 dye displacement, fluorescence; inhibition, % at 3 µM; hit rate 94% among 4,300; AID 652068;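 active = inhibition above its plate's cutoff, the mean test-well inhibition plus 3 SD, cut at about 4.8% in these data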;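 note: 0% = DNA dye mix with DMSO and 100% = 100 µM mitoxantrone; hits displace the dye from DNA and so lower well fluorescence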
* marks the source's active call; other numbers are inactive results; . = no result given.

SMILES	PG9 Ab binder	rCAG binder	NR1D1 modulator	NR2E3 ag-1	NR2E3 ag-2	rCAG bind conf	dCAG dye counter
Cc1ccc2nc(-c3ccc(Cl)cc3)c(Cc3ccsc3)n2c1	2	13	-2	.	.	.	.
CCCCNC(=O)c1onc(CSc2cccc(OCC)c2)c1C(=O)O	0	45*	2	3	-18	20	1
Cc1cc([N+](=O)[O-])cc(/C=N/n2c(C)nc3ccccc3c2=O)c1O	0	2	-4	-1	6	.	.
O=C(Nc1ccc(C(O)(C(F)(F)F)C(F)(F)F)cc1)c1ccc(Cl)cc1	.	.	12	.	.	.	.
O=[N+]([O-])c1cc(Br)cc(C=Nc2ccc3c(c2)OCO3)c1O	-1	58*	20	1	-13	41*	17*
CCOC(=O)C(C)(C)Oc1ccc(Cl)cc1	1	3	9	4	-13	.	.
O=C(CN1C(=O)/C(=C/c2ccco2)SC1=S)NC1CCS(=O)(=O)C1 (stereo not given)	-2	48*	-3	5	-8	19	9.4*
O=C(O)c1ccccc1-c1ccccc1C(=O)Nc1ccc(F)cc1	1	4	3	-1	-33	.	.
Cc1ccc(NS(=O)(=O)c2ccc(Cl)c(N=Nc3c(O)[nH]c(=O)[nH]c3=O)c2)cc1Cl	4	66*	-5	.	5	76*	36*
CSC[C@H](NC(=O)COc1cc2c(c3oc(=O)c(C)c(C)c13)CCC(C)(C)O2)C(=O)O	-2	24	-1	3	-3	.	.
Cc1nnc(N2C(=O)C(O)=C(C(=O)c3ccco3)C2c2cccc3ccccc23)s1 (stereo not given)	0	18	-1	-5	-45	.	.
COc1ccc(N/N=C(\C#N)C(N)=O)cc1	-4	4	0	1	12	.	.
CN1OC[C@@H]2CN[C@H](c3ccc(-n4ccnc4)cc3)C[C@@H]21	-1	2	-8	.	.	.	.
COc1ccc(-c2cccc(NS(=O)(=O)c3cc([N+](=O)[O-])ccc3Cl)c2)nn1	-2	31	2	0	41	.	.
Cc1ccccc1SCC(=O)OCC(=O)NCc1ccccc1	2	3	-8	.	-34	.	.
CC1C=CC=CC=CC=CC=CC=CC=CC(OC2OC(C)C(O)C(N)C2O)CC2OC(O)(CC(O)CC(O)C(O)CCC(O)CC(O)CC(=O)OC(C)C(C)C1O)CC(O)C2C(=O)O (stereo not given)	.	.	.	.	24	.	.
CC(=O)Nc1ccc(S(=O)(=O)Nc2nc3ccccc3nc2Nc2cccc(S(N)(=O)=O)c2)cc1	-3	52*	-3	6	9	37*	7.6*
Cc1c(CC(=O)O)c(=O)oc2cc(OCc3ccc(Cl)cc3)ccc12	-2	38*	3	-2	-43	33	6.9*
CCOC(=O)c1ccc(NC(=O)c2n[nH]c(=O)c3ccccc23)cc1	-2	2	21	6	-5	.	.
Cc1ccc(S(=O)(=O)NC2=C(N3CCN(c4ccccc4F)CC3)C(=O)c3ccccc3C2=O)cc1	-4	12	8	0	-106	.	.
O=C(/C=C/c1ccc([N+](=O)[O-])cc1)/C=C/c1ccco1	0	47*	-12	4	-30	25	12*
COc1ccc(-c2csc(Nc3ccc(S(=O)(=O)Nc4cc(OC)nc(OC)n4)cc3)n2)cc1	-4	90*	-5	0	4	90*	57*
O=C(CN1C(=O)/C(=C/c2ccco2)SC1=S)Nc1ccc(O)c(C(=O)O)c1	-1	88*	-12	1	-8	82*	47*
C#C[C@]1(OC(C)=O)CCC2C3CCC4=C/C(=N/O)CCC4C3CC[C@@]21CC (stereo not given in full)	.	.	8	.	.	.	.
COc1ccc(-c2nc3ccccc3c(=O)n2Cc2ccccc2)cc1COc1ccc(NC(C)=O)cc1	.	.	-3	.	.	.	.
